Laboratory results published in ChEMBL document CHEMBL1128333, “Derivatives of cis-2-amino-8-hydroxy-1-methyltetralin: mixed 5-HT1A-receptor agonists and dopamine D2-receptor antagonists” (J Med Chem, 1995).

Columns and labels:
Rattus norvegicus [1] = assay: Cage leaving response was studied in rats after subcutaneous administration of 1 uM/Kg of compound; 0/7; type: functional
Rattus norvegicus [2] = assay: Change in body temperature was studied in rats upon subcutaneous administration of 1 uM/Kg of compound; type: functional
Procedure, shortened: (§1)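 Rectal temperature was taken with an electrical thermometer, probe inserted 3.5 cm, before and 30 min after sc injection in 0.9% NaCl. Values are the change from the preinjection reading, analysed by Tukey HSD versus saline-treated rats. Male Sprague–Dawley rats, 260–310 g.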

Rattus norvegicus [3] = species on record: Rattus norvegicus; assay: 5-HIAA (5-Hydroxyindoleacetic acid) content of rat hippocampus reflecting 5-HT metabolism and turnover; type: functional; parameters: concentration or dose not given beside the values
Procedure, shortened: (§2)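 Male Sprague–Dawley rats (260–310 g) received compound sc in 0.9% NaCl; saline controls. Rats were decapitated 35–45 min post-injection, and hippocampus and striatum were dissected and frozen. Tissue was homogenized in 0.1 M perchloric acid with α-methyl-5-hydroxytryptophan as internal standard, centrifuged and filtered, then analysed by HPLC-EC at 0.85 V (mobile phase pH 2.69, 35 °C). Values are percent of control, mean ± SEM.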

Rattus norvegicus [4] = species on record: Rattus norvegicus; assay: 5-HT content of rat hippocampus reflecting 5-HT metabolism and turnover; type: functional; parameters: concentration or dose not given beside the values; procedure, shortened: as §2
Rattus norvegicus [5] = species on record: Rattus norvegicus; assay: DA (dopamine) content of rat striatum reflecting DA metabolism and turnover; type: functional; procedure, shortened: as §2
Rattus norvegicus [6] = species on record: Rattus norvegicus; assay: DOPAC (3,4-dihydroxyphenylacetic acid) content of rat striatum reflecting DA metabolism and turnover; type: functional; parameters: concentration or dose not given beside the values; procedure, shortened: as §2
Rattus norvegicus [7] = species on record: Rattus norvegicus; assay: HVA (Homovanillic acid)content of rat striatum reflecting DA metabolism and turnover; type: functional; parameters: concentration or dose not given beside the values
Rattus norvegicus [8] = assay: Flat body posture behavior was studied in rats after subcutaneous administration of 1 uM/Kg of compound; 7/7; type: functional
Procedure, shortened: (§3)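 Test compounds were given at 32 μmol/kg and the reference 5-HT1A agonist at 1 μmol/kg. Flat body posture, forepaw treading and hind limb abduction were each scored as absent or present. Values are animals showing the behavior out of animals tested, analysed by Fisher's exact test. Male Sprague–Dawley rats, 260–310 g.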

Rattus norvegicus [9] = assay: Forepaw treading (FPT) behavior was studied in rats after subcutaneous administration of 1 uM/Kg of compound; 7/7; type: functional; procedure, shortened: as §3
[10] = target: T1, 5-hydroxytryptamine receptor 1A (Rattus norvegicus, UniProt P19327); assay: Binding affinity for 5-hydroxytryptamine 1A receptor in rat brain tissue using [3H]8-OH-DPAT as radioligand; type: tissue-based
T1 sequence (P19327 whole entry): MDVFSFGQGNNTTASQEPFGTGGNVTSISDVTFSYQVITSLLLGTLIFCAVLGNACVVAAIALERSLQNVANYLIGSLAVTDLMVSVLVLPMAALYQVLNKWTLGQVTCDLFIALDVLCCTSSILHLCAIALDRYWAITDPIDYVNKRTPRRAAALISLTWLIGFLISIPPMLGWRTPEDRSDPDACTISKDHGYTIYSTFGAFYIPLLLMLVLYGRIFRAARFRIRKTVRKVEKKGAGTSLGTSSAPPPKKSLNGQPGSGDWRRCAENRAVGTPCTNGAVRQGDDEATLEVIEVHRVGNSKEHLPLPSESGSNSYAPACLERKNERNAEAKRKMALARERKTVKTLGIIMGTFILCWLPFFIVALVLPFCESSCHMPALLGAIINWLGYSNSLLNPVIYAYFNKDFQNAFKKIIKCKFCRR
Procedure, shortened: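 Membranes from male Sprague–Dawley rat cortex plus hippocampus, homogenized in 50 mM Tris-HCl with 4.0 mM CaCl2 and 5.7 mM ascorbic acid, pH 7.5, and preincubated 10 min at 37 °C with 10 μM pargyline. Assay used 5 mg/mL tissue and 2 nM [3H]-8-OH-DPAT, 10 min at 37 °C. Nonspecific binding was defined with 10 μM 5-HT. Bound ligand was separated on GF/B filters and counted; data were fitted by nonlinear regression.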

D(2) dopamine receptor = D(2) dopamine receptor (Homo sapiens, UniProt P14416); assay: In vitro binding affinity towards human Dopamine receptor D2A was determined in mouse fibroblast LtK cells using [3H]raclopride; type: cell-based
Sequence of D(2) dopamine receptor (P14416 whole entry): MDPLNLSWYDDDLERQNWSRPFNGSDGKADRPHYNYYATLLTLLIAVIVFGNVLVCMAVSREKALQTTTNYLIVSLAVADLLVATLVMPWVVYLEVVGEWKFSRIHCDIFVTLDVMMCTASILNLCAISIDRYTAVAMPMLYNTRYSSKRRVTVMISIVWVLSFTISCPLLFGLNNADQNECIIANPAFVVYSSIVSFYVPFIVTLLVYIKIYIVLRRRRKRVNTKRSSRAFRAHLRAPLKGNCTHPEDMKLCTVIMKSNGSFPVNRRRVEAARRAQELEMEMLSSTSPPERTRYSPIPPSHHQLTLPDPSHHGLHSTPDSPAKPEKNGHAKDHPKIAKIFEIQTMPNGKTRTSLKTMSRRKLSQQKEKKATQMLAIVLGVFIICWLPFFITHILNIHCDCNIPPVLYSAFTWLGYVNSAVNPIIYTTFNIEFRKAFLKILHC
Procedure, shortened: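 Membranes from Ltk− mouse fibroblasts stably expressing human D2A receptors, at 80–100 pM receptor. Buffer was 50 mM Tris-HCl, 120 mM NaCl, 5 mM KCl, 1.5 mM CaCl2, 4 mM MgCl2, 1 mM EDTA, pH 7.4. Incubation with [3H]raclopride was 60 min at 22 °C, in duplicate, with 1 μM (+)-butaclamol for nonspecific binding. Bound ligand was separated on GF/B filters; data were fitted by nonlinear regression.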

Rattus norvegicus [11] = assay: Cage leaving response was studied in rats after subcutaneous administration of 32 uM/Kg of compound; 1/4; type: functional
Rattus norvegicus [12] = assay: Change in body temperature in rats after subcutaneous administration; type: functional; procedure, shortened: as §1
Rattus norvegicus [13] = assay: Flat body posture behavior was studied in rats after subcutaneous administration of 32 uM/Kg of compound; 0/4; type: functional; procedure, shortened: as §3
Rattus norvegicus [14] = assay: Forepaw treading (FPT) behavior was studied in rats after subcutaneous administration of 32 uM/Kg of compound; 0/4; type: functional; procedure, shortened: as §3
Rattus norvegicus [15] = species on record: Rattus norvegicus; assay: Ratio of serotonin turnover (5HIAA to 5-HT) in rat brain hippocampus compared to control; type: functional; procedure, shortened: as §2
Rattus norvegicus [16] = species on record: Rattus norvegicus; assay: Ratio of turnover (DOPAC to DA) in rat brain striatum compared to control.; type: functional; procedure, shortened: as §2
Rattus norvegicus [17] = assay: Cage leaving response was studied in rats after subcutaneous administration of 32 uM/Kg of compound; 0/4; type: functional
Rattus norvegicus [18] = assay: Flat body posture behavior was studied in rats after subcutaneous administration of 32 uM/Kg of compound; 4/4; type: functional; procedure, shortened: as §3
Rattus norvegicus [19] = assay: Forepaw treading (FPT) behavior was studied in rats after subcutaneous administration of 32 uM/Kg of compound; 4/4; type: functional; procedure, shortened: as §3
Rattus norvegicus [20] = assay: Cage leaving response was studied in rats after subcutaneous administration of 32 uM/Kg of compound; 2/5; type: functional
Rattus norvegicus [21] = assay: Flat body posture behavior was studied in rats after subcutaneous administration of 32 uM/Kg of compound; 0/5; type: functional
Rattus norvegicus [22] = assay: Forepaw treading (FPT) behavior was studied in rats after subcutaneous administration of 32 uM/Kg of compound; 0/5; type: functional
Rattus norvegicus [23] = assay: Cage leaving response was studied in rats after subcutaneous administration of 32 uM/Kg of compound; 1/5; type: functional
Rattus norvegicus [24] = assay: Flat body posture behavior was studied in rats after subcutaneous administration of 32 uM/Kg of compound; 3/5; type: functional; procedure, shortened: as §3

Compound	Control (Rattus norvegicus [3]) [%]	Control (Rattus norvegicus [4]) [%]	Control (Rattus norvegicus [5]) [%]	Control (Rattus norvegicus [6]) [%]	Control (Rattus norvegicus [7]) [%]	Ki [10] [nM]	Ki (D(2) dopamine receptor) [nM]	Change of body temperature (Rattus norvegicus [12]) [°C]	Ratio (Rattus norvegicus [15])	Ratio (Rattus norvegicus [16])	Cage leaving (Rattus norvegicus [17])	FBP (Rattus norvegicus [18])	FPT (Rattus norvegicus [19])	FPT (Rattus norvegicus [22])	further results
CCCN(CCC)[C@@H]1CCc2cccc(O)c2C1	80	130	108	109	105	–	–	–	–	–	–	–	–	–	Cage leaving (Rattus norvegicus [1]): 0; Change of body temperature (Rattus norvegicus [2]): -2.6 °C; FBP (Rattus norvegicus [8]): 7; FPT (Rattus norvegicus [9]): 7
CCCN(CCC)[C@H]1CCc2cccc(OC)c2[C@H]1C	79	81	118	80	53	285	1050	-1.2	96	69	–	–	–	–	Cage leaving (Rattus norvegicus [11]): 1; FBP (Rattus norvegicus [13]): 0; FPT (Rattus norvegicus [14]): 0
CCCN(CCC)[C@@H]1CCc2cccc(OC)c2[C@@H]1C	76	108	89	134	121	6	33.9	-2.5	70	151	0	4	4	–	–
CCCN(CCC)[C@H]1CCc2cccc(C(=O)OC)c2[C@H]1C	112	86	96	97	104	417	–	-0.1	131	103	–	–	–	0	Cage leaving (Rattus norvegicus [20]): 2; FBP (Rattus norvegicus [21]): 0
CCCN(CCC)[C@@H]1CCc2ccccc2[C@@H]1C	92	94	95	152	168	49	87	-0.7	98	164	–	–	–	0	Cage leaving (Rattus norvegicus [23]): 1; FBP (Rattus norvegicus [24]): 3
CCCN(CCC)[C@@H]1CCc2cccc(O)c2[C@@H]1C	88	121	83	225	196	–	30	-0.2	72	275	0	4	4	–	–
